# Experiments:
# [1] = biological target: T1, Nuclear receptor subfamily 1 group I member 2 (Homo sapiens, UniProt O75469); assay: Activation of PXR (unknown origin); type: ADME
# T1 sequence (O75469 whole entry): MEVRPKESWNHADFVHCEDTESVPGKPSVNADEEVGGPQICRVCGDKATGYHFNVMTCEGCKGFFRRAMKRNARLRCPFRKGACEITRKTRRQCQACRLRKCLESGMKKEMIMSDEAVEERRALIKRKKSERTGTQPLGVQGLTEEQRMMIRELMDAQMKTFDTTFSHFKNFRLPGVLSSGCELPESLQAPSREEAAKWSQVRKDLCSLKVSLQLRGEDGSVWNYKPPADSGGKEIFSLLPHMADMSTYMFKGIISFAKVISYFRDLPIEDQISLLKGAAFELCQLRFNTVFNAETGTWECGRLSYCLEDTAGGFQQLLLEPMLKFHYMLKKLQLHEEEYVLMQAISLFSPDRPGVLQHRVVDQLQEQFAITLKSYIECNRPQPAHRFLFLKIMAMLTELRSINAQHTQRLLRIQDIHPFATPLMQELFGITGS
# [2] = biological target: 11-beta-hydroxysteroid dehydrogenase 1 (Mus musculus, UniProt P50172); assay: Inhibition of recombinant mouse 11beta-HSD1 expressed in HEK293 cell microsomes using [3H]cortisone as substrate after 4 hrs by homogeneous immuno-radiometric scintillation proximity assay
# [3] = Total plasma clearance in cynomolgus monkey at 1 mg/kg, iv by LC-MS/MS analysis; type: ADME, organism-based, Macaca fascicularis
# Cytochrome P450 1A2 = biological target: T2, Cytochrome P450 1A2 (Homo sapiens, UniProt P05177); assay: Inhibition of human CYP1A2; type: ADME
# T2 sequence (P05177 whole entry): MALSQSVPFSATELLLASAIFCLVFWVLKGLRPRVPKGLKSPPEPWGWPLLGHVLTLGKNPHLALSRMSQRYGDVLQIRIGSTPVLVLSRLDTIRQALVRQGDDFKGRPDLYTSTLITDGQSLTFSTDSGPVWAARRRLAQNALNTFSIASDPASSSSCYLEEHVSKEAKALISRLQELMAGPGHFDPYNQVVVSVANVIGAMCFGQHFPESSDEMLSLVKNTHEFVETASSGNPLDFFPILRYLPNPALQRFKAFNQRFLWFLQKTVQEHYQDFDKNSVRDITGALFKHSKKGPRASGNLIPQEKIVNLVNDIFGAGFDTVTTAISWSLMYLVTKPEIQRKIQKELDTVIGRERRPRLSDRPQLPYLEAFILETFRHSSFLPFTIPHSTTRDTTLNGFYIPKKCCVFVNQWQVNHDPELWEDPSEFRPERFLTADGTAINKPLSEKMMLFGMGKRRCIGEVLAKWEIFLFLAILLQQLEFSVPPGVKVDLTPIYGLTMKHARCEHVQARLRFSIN
# [4] = Inhibition of recombinant cynomolgus monkey 11beta-HSD1 expressed in HEK293 cell microsomes using [3H]cortisone as substrate after 4 hrs by homogeneous immuno-radiometric scintillation proximity assay; parameters: species or system Macaca fascicularis
# [5] = Ratio of drug level in liver to plasma in diet induced obese mouse administered via oral gavage; type: ADME; conditions: liver and plasma
# Mus musculus [6] = assay: Ex vivo inhibition of 11beta-HSD1 in diet induced obese mouse adipose tissue assessed as reduction in conversion of dehydrocorticosterone to corticosterone administered via oral gavage pretreated for 3 hrs followed by dehydrocorticosterone addition by LC-MS analysis; type: functional
# [7] = Oral bioavailability in cynomolgus monkey at 1.47 mg/kg by LC-MS/MS analysis; type: ADME, organism-based, Macaca fascicularis; conditions: in vivo
# Method in brief: (§1)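 Given orally as a homogenized suspension, to mouse and to cynomolgus monkey.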
# hERG (KCNH2) [8] = biological target: T3, hERG (KCNH2) (Homo sapiens, UniProt Q12809); assay: Inhibition of human ERG at 30 uM by whole-cell patch clamp method relative to control
# [9] = Toxicity in cynomolgus monkey assessed as emesis up to 100 mg/kg, po administered as single dose; type: organism-based, Macaca fascicularis; conditions: in vivo
# [10] = Protein binding in cynomolgus monkey plasma; type: ADME, cell-free, Macaca fascicularis; conditions: read-out: PPB (converted)
# [11] = Volume of distribution at steady state in cynomolgus monkey at 1 mg/kg, iv by LC-MS/MS analysis; type: ADME, organism-based, Macaca fascicularis; conditions: in vivo, read-out: Vdss
# Mus musculus [12] = assay: Selectivity ratio of ED50 for inhibition of 11beta-HSD1 in po dosed diet induced obese mouse to ED50 for ex vivo inhibition of 11beta-HSD1 in diet induced obese mouse adipose tissue administered via oral gavage; type: functional
# [13] = Genotoxicity in Salmonella typhimurium by Ames test; type: toxicity; conditions: salmonella enterica subsp. enterica serovar typhimurium
# [14] = Toxicity in mouse up to 100 mg/kg, po administered as single dose; type: organism-based; conditions: in vivo
# hERG (KCNH2) [15] = biological target: T3, hERG (KCNH2); assay: Inhibition of human ERG at 10 uM by whole-cell patch clamp method relative to control
# [16] = Stability in cynomolgus monkey microsomes assessed as parent compound remaining after 30 mins; type: ADME, Macaca fascicularis, Microsome; conditions: read-out: Stability
# Cytochrome P450 3A4 = Cytochrome P450 3A4 (Homo sapiens, UniProt P08684); assay: Inhibition of human CYP3A4; type: ADME
# [17] = Selectivity ratio of ED50 for inhibition of 11beta-HSD1 in po dosed diet induced obese mouse to ED50 for inhibition of 11beta-HSD1 in po cynomolgus monkey; type: functional
# Cynomolgus monkey = assay: In-vivo inhibition of 11beta-HSD1 in po cynomolgus monkey assessed as reduction in conversion of dehydrocorticosterone to corticosterone pretreated for 30 to 60 mins followed by dehydrocorticosterone addition and measured after 30 to 120 mins by enzyme immunosorbent assay; type: functional; conditions: Macaca fascicularis
# [18] = Oral bioavailability in Balb/C mouse at 10 mg/kg by LC-MS/MS analysis; type: ADME, organism-based; conditions: in vivo; method in brief: as §1
# [19] = Stability in mouse microsomes assessed as parent compound remaining after 30 mins; type: ADME, Microsome; conditions: read-out: Stability
# [20] = Total plasma clearance in Balb/C mouse at 5 mg/kg, iv by LC-MS/MS analysis; type: ADME, organism-based
# [21] = Genotoxicity in Escherichia coli by SOS chromotest; type: toxicity
# [22] = Stability in rat microsomes assessed as parent compound remaining after 30 mins; type: ADME, Microsome; conditions: read-out: Stability
# [23] = Efflux ratio of permeability from basolateral to apical side over apical to basolateral side in human Caco2 cells at 3 uM; conditions: caco-2, 3 µM
# [24] = Stability in human microsomes assessed as parent compound remaining after 30 mins; type: ADME, Microsome; conditions: read-out: Stability
# Mus musculus [25] = assay: In-vivo inhibition of 11beta-HSD1 in po dosed diet induced obese mouse assessed as reduction in conversion of dehydrocorticosterone to corticosterone pretreated for 30 to 60 mins followed by dehydrocorticosterone addition and measured after 30 to 120 mins by enzyme immunosorbent assay; type: functional
# [26] = Volume of distribution at steady state in Balb/C mouse at 5 mg/kg, iv by LC-MS/MS analysis; type: ADME, organism-based; conditions: in vivo, read-out: Vdss
# [27] = Protein binding in human plasma; type: ADME, cell-free; conditions: read-out: PPB (converted)
# Cytochrome P450 2D6 = Cytochrome P450 2D6 (Homo sapiens, UniProt P10635); assay: Inhibition of human CYP2D6; type: ADME
# Cytochrome P450 2C19 = Cytochrome P450 2C19 (Homo sapiens, UniProt P33261); assay: Inhibition of human CYP2C19; type: ADME
# [28] = Permeability of the compound by PAMPA; type: ADME; conditions: read-out: permeability
# [29] = Protein binding in mouse plasma; type: ADME, cell-free; conditions: read-out: PPB (converted)
# Cytochrome P450 2C9 = Cytochrome P450 2C9 (Homo sapiens, UniProt P11712); assay: Inhibition of human CYP2C9; type: ADME
# [30] = biological target: 11-beta-hydroxysteroid dehydrogenase 1 (Homo sapiens, UniProt P28845); assay: Inhibition of recombinant human 11beta-HSD1 expressed in HEK293 cell microsomes using [3H]cortisone as substrate after 4 hrs by homogeneous immuno-radiometric scintillation proximity assay; type: cell-based
# [31] = Ratio of drug level in adipose tissue to plasma in diet induced obese mouse administered via oral gavage; type: ADME; conditions: adipose tissue and plasma
# Chain of 11-beta-hydroxysteroid dehydrogenase 1 (Mus musculus, UniProt P50172) (P50172 whole entry): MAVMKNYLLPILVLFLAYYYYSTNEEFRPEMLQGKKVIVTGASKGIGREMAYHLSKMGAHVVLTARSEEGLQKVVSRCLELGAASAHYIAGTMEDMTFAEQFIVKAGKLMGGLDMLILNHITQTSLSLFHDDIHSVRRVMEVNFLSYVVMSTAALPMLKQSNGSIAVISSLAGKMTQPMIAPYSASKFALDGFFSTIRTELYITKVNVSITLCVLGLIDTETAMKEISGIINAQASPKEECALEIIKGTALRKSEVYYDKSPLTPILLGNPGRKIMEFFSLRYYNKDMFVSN
# T3 sequence (Q12809 whole entry): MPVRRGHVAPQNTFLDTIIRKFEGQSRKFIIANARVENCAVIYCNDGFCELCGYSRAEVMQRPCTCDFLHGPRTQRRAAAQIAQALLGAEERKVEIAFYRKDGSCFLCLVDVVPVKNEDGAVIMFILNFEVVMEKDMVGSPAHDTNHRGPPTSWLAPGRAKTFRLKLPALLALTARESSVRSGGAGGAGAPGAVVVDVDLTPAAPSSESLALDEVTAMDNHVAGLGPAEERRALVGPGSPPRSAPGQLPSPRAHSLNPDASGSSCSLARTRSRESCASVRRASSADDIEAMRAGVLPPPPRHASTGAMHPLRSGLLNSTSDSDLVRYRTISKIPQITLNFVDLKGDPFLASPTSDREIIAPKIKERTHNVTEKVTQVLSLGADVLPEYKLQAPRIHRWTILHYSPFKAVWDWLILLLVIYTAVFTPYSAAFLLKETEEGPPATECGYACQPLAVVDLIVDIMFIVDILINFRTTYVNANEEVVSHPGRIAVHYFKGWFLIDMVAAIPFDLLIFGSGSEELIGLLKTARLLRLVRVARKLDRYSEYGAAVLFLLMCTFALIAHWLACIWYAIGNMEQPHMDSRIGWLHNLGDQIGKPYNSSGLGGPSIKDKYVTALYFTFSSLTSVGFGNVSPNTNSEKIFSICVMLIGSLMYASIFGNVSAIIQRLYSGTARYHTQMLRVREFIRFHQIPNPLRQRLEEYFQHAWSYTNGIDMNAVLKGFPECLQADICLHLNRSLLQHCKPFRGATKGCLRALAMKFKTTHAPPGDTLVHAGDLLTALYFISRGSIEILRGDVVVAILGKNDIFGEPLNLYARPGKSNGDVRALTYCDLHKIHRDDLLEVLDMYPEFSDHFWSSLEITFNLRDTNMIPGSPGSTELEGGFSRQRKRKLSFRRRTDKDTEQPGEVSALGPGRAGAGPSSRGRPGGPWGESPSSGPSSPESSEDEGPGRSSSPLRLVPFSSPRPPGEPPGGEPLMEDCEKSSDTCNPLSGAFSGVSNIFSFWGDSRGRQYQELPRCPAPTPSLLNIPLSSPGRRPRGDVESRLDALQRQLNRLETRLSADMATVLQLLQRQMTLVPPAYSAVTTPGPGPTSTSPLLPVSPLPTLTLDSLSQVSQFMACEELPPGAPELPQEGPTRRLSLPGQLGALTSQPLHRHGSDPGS
# Chain of Cytochrome P450 2C9 (P11712 whole entry): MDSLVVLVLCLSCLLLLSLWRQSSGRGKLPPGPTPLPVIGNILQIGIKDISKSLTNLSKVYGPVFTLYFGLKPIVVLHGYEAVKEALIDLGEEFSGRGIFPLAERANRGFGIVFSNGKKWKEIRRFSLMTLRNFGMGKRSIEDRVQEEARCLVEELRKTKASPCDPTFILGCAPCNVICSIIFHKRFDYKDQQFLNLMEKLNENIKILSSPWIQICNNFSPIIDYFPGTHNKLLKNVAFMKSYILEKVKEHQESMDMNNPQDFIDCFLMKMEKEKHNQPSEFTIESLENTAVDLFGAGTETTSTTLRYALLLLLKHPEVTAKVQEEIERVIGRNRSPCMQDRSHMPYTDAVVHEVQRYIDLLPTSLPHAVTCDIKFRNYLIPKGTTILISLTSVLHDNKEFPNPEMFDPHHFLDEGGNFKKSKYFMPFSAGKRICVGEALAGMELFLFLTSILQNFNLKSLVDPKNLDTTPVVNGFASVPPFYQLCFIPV
# Chain of Cytochrome P450 3A4 (P08684 whole entry): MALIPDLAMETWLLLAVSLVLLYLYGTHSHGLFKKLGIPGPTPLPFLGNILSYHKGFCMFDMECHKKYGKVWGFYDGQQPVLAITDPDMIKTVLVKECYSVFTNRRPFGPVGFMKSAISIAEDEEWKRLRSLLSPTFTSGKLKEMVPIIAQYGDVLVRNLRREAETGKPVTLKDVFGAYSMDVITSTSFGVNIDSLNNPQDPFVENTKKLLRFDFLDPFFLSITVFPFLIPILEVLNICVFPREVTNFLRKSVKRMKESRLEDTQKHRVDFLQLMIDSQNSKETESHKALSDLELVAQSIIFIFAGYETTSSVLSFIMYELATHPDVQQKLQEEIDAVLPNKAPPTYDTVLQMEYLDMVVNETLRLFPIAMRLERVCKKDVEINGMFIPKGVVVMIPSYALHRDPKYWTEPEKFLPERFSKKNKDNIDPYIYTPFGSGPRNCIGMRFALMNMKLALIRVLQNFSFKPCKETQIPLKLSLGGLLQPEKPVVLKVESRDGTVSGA
# Chain of Cytochrome P450 2D6 (P10635 whole entry): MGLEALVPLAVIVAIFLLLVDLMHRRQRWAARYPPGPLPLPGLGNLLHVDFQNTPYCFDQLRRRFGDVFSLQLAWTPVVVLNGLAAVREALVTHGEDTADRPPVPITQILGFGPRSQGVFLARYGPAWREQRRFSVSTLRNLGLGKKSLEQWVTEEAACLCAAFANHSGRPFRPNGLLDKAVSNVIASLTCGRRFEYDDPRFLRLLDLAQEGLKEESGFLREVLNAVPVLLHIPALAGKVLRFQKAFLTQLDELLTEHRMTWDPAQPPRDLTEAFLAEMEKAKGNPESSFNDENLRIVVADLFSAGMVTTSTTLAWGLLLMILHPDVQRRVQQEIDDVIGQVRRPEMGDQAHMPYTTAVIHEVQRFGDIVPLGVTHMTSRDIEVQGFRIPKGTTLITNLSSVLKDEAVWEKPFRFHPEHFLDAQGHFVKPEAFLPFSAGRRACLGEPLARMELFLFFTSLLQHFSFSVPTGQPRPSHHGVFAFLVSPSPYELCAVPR
# Chain of 11-beta-hydroxysteroid dehydrogenase 1 (Homo sapiens, UniProt P28845) (P28845 whole entry): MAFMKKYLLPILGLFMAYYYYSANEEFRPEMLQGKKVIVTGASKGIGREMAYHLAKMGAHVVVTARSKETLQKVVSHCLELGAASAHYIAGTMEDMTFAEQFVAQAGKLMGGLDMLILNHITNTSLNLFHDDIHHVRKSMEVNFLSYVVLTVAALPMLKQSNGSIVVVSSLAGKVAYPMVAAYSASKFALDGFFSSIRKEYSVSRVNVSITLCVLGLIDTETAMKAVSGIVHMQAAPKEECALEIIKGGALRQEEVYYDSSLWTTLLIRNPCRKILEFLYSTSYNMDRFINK
# Chain of Cytochrome P450 2C19 (P33261 whole entry): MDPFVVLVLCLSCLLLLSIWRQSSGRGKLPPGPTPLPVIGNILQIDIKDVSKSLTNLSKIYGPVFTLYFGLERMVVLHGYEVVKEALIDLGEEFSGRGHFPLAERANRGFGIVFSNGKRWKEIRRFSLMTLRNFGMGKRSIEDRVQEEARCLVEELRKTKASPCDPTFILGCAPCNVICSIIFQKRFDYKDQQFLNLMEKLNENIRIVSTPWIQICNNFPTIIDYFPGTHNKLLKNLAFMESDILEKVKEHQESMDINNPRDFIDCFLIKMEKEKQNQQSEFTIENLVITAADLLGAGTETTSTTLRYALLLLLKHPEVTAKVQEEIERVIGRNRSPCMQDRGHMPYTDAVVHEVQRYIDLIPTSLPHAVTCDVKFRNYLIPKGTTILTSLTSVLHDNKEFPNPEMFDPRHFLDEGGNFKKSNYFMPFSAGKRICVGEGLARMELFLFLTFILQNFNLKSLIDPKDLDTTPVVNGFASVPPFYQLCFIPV
structure (smiles),measurement,setting,value
OC(c1cccn2c(C3(c4ccc(Cl)cc4)CC3)nnc12)C1CC1 (stereo unspecified),EC50,[1],48 µM
same,IC50,[2],8.06 µM
CC(C)(O)c1cccn2c(C3(c4ccc(Cl)cc4)CC3)nnc12 [BMS-823778 FREE BASE],clearance,[3],1.2 mL/min/kg
same,IC50,Cytochrome P450 1A2,> 30 µM
same,Ki,[4],7 nM
same,Kp,[5],3.5
same,ED50,Mus musculus [6],5.2 mg/kg
same,bioavailability,[7],100%
same,inhibition at 30 µM,hERG (KCNH2) [8],31.2%
same,Activity,[9],Toxic
same,fraction unbound,[10],0.16
same,Vd,[11],2.3 L/kg
same,Ratio ED50,Mus musculus [12],6.5
same,Activity,[13],Non-Toxic
same,Activity,[14],Non-Toxic
same,inhibition at 10 µM,hERG (KCNH2) [15],19.8%
same,remaining at 0.5 h,[16],96 to 100%
same,IC50,Cytochrome P450 3A4,> 30 µM
same,EC50,[1],> 50 µM
same,Ratio ED50,[17],57
same,ED50,Cynomolgus monkey,0.6 mg/kg
same,IC50,[2],0.6 µM
same,Ki,[2],380 nM
same,bioavailability,[18],44%
same,remaining at 0.5 h,[19],96 to 100%
same,clearance,[20],2.3 mL/min/kg
same,Activity,[21],Non-Toxic
same,remaining at 0.5 h,[22],96 to 100%
same,Ratio,[23],< 2
same,remaining at 0.5 h,[24],96 to 100%
same,ED50,Mus musculus [25],34 mg/kg
same,Vd,[26],1.2 L/kg
same,fraction unbound,[27],0.15
same,IC50,Cytochrome P450 2D6,> 30 µM
same,IC50,Cytochrome P450 2C19,> 30 µM
same,Papp,[28],> 50 ×10⁻⁶ cm/s
same,fraction unbound,[29],0.13
same,IC50,Cytochrome P450 2C9,> 30 µM
same,Ki,[30],0.9 nM
same,Kp,[31],2.5
CC(C)(CCO)c1cccn2c(C3(c4ccc(Cl)cc4)CC3)nnc12,EC50,[1],1.3 µM
same,IC50,[2],1.15 µM
CC(C)(C(=O)O)c1cccn2c(C3(c4ccc(Cl)cc4)CC3)nnc12,EC50,[1],> 50 µM
same,IC50,[2],> 10 µM
OCc1cccn2c(C3(c4ccc(Cl)cc4)CC3)nnc12,EC50,[1],25 µM
same,IC50,[2],3.8 µM

# — ChEMBL document CHEMBL4325920, “Discovery of Clinical Candidate BMS-823778 as an Inhibitor of Human 11β-Hydroxysteroid Dehydrogenase Type 1 (11β-HSD-1)” (ACS Med Chem Lett, 2018)
